In ChEMBL document CHEMBL1240415, “Design, synthesis and antimicrobial activities of some new quinoline derivatives carrying 1,2,3-triazole moiety” (2010):
≈ marks a conversion by molar mass, not a printed value.

Tests used:
Format in all cases: functional
Talaromyces marneffei = assay: Antifungal activity against recultured Penicillium marneffei after 3 to 4 days by serial plate dilution method; conditions: for MIC: Talaromyces marneffei
How it was run: (§1)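 Sabouraud agar made from peptone, glucose and agar in water, pH 5.7. Fungal spores suspended in normal saline and used to lawn the plates, which were dried 1 h at 37 °C. Wells punched and compounds added in DMSO, with a DMSO solvent control. Triplicate plates held at 37 °C for 3–4 days. Read-out is inhibition zone diameter.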

Aspergillus flavus = assay: Antifungal activity against Aspergillus flavus NCIM 524 after 3 to 4 days by serial plate dilution method; conditions: for MIC: Aspergillus flavus, NCIM 524; how it was run: as §1
Escherichia coli = assay: Antibacterial activity against Escherichia coli ATTC 25922 after 3 to 4 days by serial plate dilution method; conditions: for MIC: Escherichia coli, ATTC 25922
How it was run: (§2)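 Serial dilutions in Mueller-Hinton broth in tubes, pH adjusted to 5.0 with phosphate buffer. Inoculated with a standardized bacterial suspension and incubated 16–18 h at 37 °C. MIC is the lowest concentration with no visible growth, tested over 6.25–100 µg/mL. Zones come from an agar well diffusion assay: compounds in DMSO are added to wells in seeded agar, DMSO control, triplicate plates, 37 °C for 3–4 days, inhibition zone diameter in mm.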

Candida albicans = assay: Antifungal activity against Candida albicans after 3 to 4 days by serial plate dilution method; conditions: for MIC: Candida albicans; how it was run: as §1
Staphylococcus aureus = assay: Antibacterial activity against Staphylococcus aureus ATTC 25923 after 3 to 4 days by serial plate dilution method; conditions: for MIC: Staphylococcus aureus, ATTC 25923; how it was run: as §2
Pseudomonas aeruginosa = assay: Antibacterial activity against Pseudomonas aeruginosa ATCC 27853 after 3 to 4 days by serial plate dilution method; conditions: for MIC: Pseudomonas aeruginosa, ATCC 27853; how it was run: as §2
[1] = tested on: Trichophyton mentagrophytes; assay: Antifungal activity against recultured Trichophyton mentagrophytes after 3 to 4 days by serial plate dilution method; conditions: for MIC: Trichophyton mentagrophytes; how it was run: as §1
Klebsiella pneumoniae = assay: Antibacterial activity against recultured Klebsiella pneumoniae after 3 to 4 days by serial plate dilution method; conditions: for MIC: Klebsiella pneumoniae; how it was run: as §2
Aspergillus fumigatus = assay: Antifungal activity against Aspergillus fumigatus NCIM 902 after 3 to 4 days by serial plate dilution method; conditions: for MIC: Aspergillus fumigatus, NCIM 902; how it was run: as §1
Streptococcus pyogenes = assay: Antibacterial activity against Streptococcus pyogenes after 3 to 4 days by serial plate dilution method; conditions: for MIC: Streptococcus pyogenes; how it was run: as §2

Row | Compound | diameter of the inhibition zone (DIZ) (Talaromyces marneffei) | MIC (Talaromyces marneffei) | diameter of the inhibition zone (DIZ) (Aspergillus flavus) | MIC (Aspergillus flavus) | diameter of the inhibition zone (DIZ) (Escherichia coli) | MIC (Escherichia coli) | diameter of the inhibition zone (DIZ) (Candida albicans) | MIC (Candida albicans) | diameter of the inhibition zone (DIZ) (Staphylococcus aureus) | MIC (Staphylococcus aureus) | diameter of the inhibition zone (DIZ) (Pseudomonas aeruginosa) | MIC (Pseudomonas aeruginosa) | diameter of the inhibition zone (DIZ) [1] | MIC [1] | diameter of the inhibition zone (DIZ) (Klebsiella pneumoniae) | MIC (Klebsiella pneumoniae) | diameter of the inhibition zone (DIZ) (Aspergillus fumigatus) | MIC (Aspergillus fumigatus) | diameter of the inhibition zone (DIZ) (Streptococcus pyogenes) | MIC (Streptococcus pyogenes)
1 | CCN1CCN(Cc2cn(-c3cc(C)nc4ccc(OC)cc34)nn2)CC1 | 18 mm | 6.25 µg/mL (≈ 17.1 µM) | 16 mm | 6.25 µg/mL (≈ 17.1 µM) | 18 mm | 6.25 µg/mL (≈ 17.1 µM) | 12 mm | 6.25 µg/mL (≈ 17.1 µM) | 18 mm | 6.25 µg/mL (≈ 17.1 µM) | 12 mm | 6.25 µg/mL (≈ 17.1 µM) | 12 mm | 6.25 µg/mL (≈ 17.1 µM) | 16 mm | 6.25 µg/mL (≈ 17.1 µM) | 14 mm | 6.25 µg/mL (≈ 17.1 µM) | 12 mm | 6.25 µg/mL (≈ 17.1 µM)
2 | COc1ccc2nc(C)cc(-n3cc(CN4CCN(C(C)=O)CC4)nn3)c2c1 | 16 mm | 6.25 µg/mL (≈ 16.4 µM) | 14 mm | 6.25 µg/mL (≈ 16.4 µM) | 18 mm | 6.25 µg/mL (≈ 16.4 µM) | 10 mm | 6.25 µg/mL (≈ 16.4 µM) | 20 mm | 6.25 µg/mL (≈ 16.4 µM) | 14 mm | 6.25 µg/mL (≈ 16.4 µM) | 14 mm | 6.25 µg/mL (≈ 16.4 µM) | 12 mm | 6.25 µg/mL (≈ 16.4 µM) | 16 mm | 6.25 µg/mL (≈ 16.4 µM) | 16 mm | 6.25 µg/mL (≈ 16.4 µM)
3 | COc1ccc2nc(C)cc(-n3cc(CN4CCN(C5CCCCC5)CC4)nn3)c2c1 | <10 mm | 50 µg/mL (≈ 119 µM) | <10 mm | 50 µg/mL (≈ 119 µM) | 10 mm | 12.5 µg/mL (≈ 29.7 µM) | <10 mm | 50 µg/mL (≈ 119 µM) | 10 mm | 12.5 µg/mL (≈ 29.7 µM) | 10 mm | 12.5 µg/mL (≈ 29.7 µM) | <10 mm | 50 µg/mL (≈ 119 µM) | 10 mm | 12.5 µg/mL (≈ 29.7 µM) | <10 mm | 50 µg/mL (≈ 119 µM) | 10 mm | 12.5 µg/mL (≈ 29.7 µM)
4 | COc1ccc2nc(C)cc(-n3cc(CN4CCN(c5ccccc5F)CC4)nn3)c2c1 | 12 mm | 6.25 µg/mL (≈ 14.5 µM) | 10 mm | 6.25 µg/mL (≈ 14.5 µM) | 10 mm | 12.5 µg/mL (≈ 28.9 µM) | 10 mm | 6.25 µg/mL (≈ 14.5 µM) | 10 mm | 12.5 µg/mL (≈ 28.9 µM) | 10 mm | 6.25 µg/mL (≈ 14.5 µM) | 10 mm | 6.25 µg/mL (≈ 14.5 µM) | 10 mm | 6.25 µg/mL (≈ 14.5 µM) | 12 mm | 6.25 µg/mL (≈ 14.5 µM) | 14 mm | 6.25 µg/mL (≈ 14.5 µM)
5 | COc1ccc2nc(C)cc(-n3cc(CN4CCN(c5ccc(F)cc5)CC4)nn3)c2c1 | 12 mm | 6.25 µg/mL (≈ 14.5 µM) | 10 mm | 12.5 µg/mL (≈ 28.9 µM) | 12 mm | 6.25 µg/mL (≈ 14.5 µM) | 12 mm | 6.25 µg/mL (≈ 14.5 µM) | 11 mm | 12.5 µg/mL (≈ 28.9 µM) | 10 mm | 6.25 µg/mL (≈ 14.5 µM) | 10 mm | 6.25 µg/mL (≈ 14.5 µM) | 12 mm | 6.25 µg/mL (≈ 14.5 µM) | 14 mm | 6.25 µg/mL (≈ 14.5 µM) | <10 mm | 12.5 µg/mL (≈ 28.9 µM)
6 | COc1ccc(N2CCN(Cc3cn(-c4cc(C)nc5ccc(OC)cc45)nn3)CC2)cc1 | 18 mm | 6.25 µg/mL (≈ 14.1 µM) | 14 mm | 6.25 µg/mL (≈ 14.1 µM) | 20 mm | 6.25 µg/mL (≈ 14.1 µM) | 14 mm | 6.25 µg/mL (≈ 14.1 µM) | 16 mm | 6.25 µg/mL (≈ 14.1 µM) | 14 mm | 6.25 µg/mL (≈ 14.1 µM) | 16 mm | 6.25 µg/mL (≈ 14.1 µM) | 16 mm | 6.25 µg/mL (≈ 14.1 µM) | 16 mm | 6.25 µg/mL (≈ 14.1 µM) | 14 mm | 6.25 µg/mL (≈ 14.1 µM)
